Compound activity: PubChem, several laboratories
A selection: hits, their analogues and other compounds. The true share with any hit is near 1.8%.
DAGLB inhibitor: blocks human DAGLB lipase activity. Q8NCG7. HEK293T DAGLB membrane lysate, EnzChek fluorogenic substrate. inhibition, % at 5.17 µM. hit rate 0.059% among 340,000. AID 504411; in the data active = inhibition above about 34%;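 also: 0% = enzyme with vehicle and 100% = wells lacking enzyme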
Target sequence (Q8NCG7 whole entry, looked up): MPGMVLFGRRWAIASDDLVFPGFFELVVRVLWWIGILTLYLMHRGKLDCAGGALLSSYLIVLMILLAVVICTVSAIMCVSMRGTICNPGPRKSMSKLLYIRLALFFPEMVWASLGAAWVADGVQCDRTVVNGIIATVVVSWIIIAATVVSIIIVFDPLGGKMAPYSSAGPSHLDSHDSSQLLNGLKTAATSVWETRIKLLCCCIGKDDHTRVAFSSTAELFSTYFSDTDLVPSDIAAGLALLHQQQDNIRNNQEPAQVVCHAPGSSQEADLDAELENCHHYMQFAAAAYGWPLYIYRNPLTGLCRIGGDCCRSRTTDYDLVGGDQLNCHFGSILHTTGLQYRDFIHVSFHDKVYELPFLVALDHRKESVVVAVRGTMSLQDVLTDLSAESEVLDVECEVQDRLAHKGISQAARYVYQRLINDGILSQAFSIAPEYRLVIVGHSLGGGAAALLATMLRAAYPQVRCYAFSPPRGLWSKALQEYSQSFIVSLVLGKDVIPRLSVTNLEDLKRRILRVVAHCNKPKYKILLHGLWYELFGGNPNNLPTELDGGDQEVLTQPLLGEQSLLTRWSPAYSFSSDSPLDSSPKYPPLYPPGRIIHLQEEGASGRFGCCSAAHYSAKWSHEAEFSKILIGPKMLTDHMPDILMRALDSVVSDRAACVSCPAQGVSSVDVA
MT1-MMP act inh: blocks activation of human MT1-MMP; hit rate 0.061% among 360,000; GFP/RFP ratio change, % at 20 µM; HT1080 RFP-PRO-GFP cells, GFP/RFP ratio fluorescence, overnight; percent of plate control window, DMSO zero; P50281;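 active = GFP/RFP ratio change of at least 30% with cell ATP level not reduced by more than half and red fluorescence within 50% of control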
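Material – HT1080 RFP-PRO-GFP cells · Control set – DMSO wells and RFP-L50D-GFP cells · Incubation – overnight cell settling, then overnight compound exposure, 37 °C, 5% CO2 · Compound dosing – single-point 20 µM compound, 1% DMSO · Read-out – GFP/RFP fluorescence ratio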
SKN-1 inh: inhibitors of C. elegans SKN-1. inhibition, % at 21.8 µM. C. elegans VP596 Pgst-4::GFP/RFP ratio, acrylamide-induced, 24 h. hit rate 0.49% among 360,000;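 active = interference check ratio from 0.5 to 1.5 plus GFP to RFP signal ratio inhibition reaching or exceeding a fixed threshold, cut at about 30% in these data, passing the limit was not always enough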
rRNA inh HTS: selective bacterial rRNA inhibition in E. coli; E. coli WT GFP vs humanized-ribosome RFP mutants, fluorescence, 24 h; stronger effect = lower value; DMSO median 0, no signal -100; GFP signal change (wild-type ribosome), % (no concentration beside the values); hit rate 1.6% among 350,000;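 active = significant combined selectivity score with lowered wild-type GFP, culture density cut under 30%, mutant RFP and density less affected; inactive = any of these conditions unmet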
Cneo AK release: causes C. neoformans cell lysis; adenylate kinase release luminescence, 4 h; normalised: neutral wells 0, clomiphene wells 100; lysis activity, % at 15 µM; hit rate 0.2% among 360,000;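 active = mean lysis activity across replicates of at least 80%, whatever share of replicates individually reach that level; inactive = mean lysis activity below 80%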
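Material – log-phase Cryptococcus neoformans yeast cells · Input – 5 × 10^6 yeast cells/mL · Medium – fresh YPD growth medium · Doses – single compound concentration per well · Timing – static 4 h at 37 °C with compound, 1 h detection · Detection – adenylate kinase release luminescence · Read-out – signal increase indicating cell lysis · Control set – Clomiphene as positive lysis control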
iPSC survival up: enhancers of human iPSC single-cell survival | survival enhancement, % at 20 µM | hiPSC single-cell survival, ATPlite luminescence; 100% = ROCK inhibitor wells, 0% = DMSO | hit rate 0.044% among 360,000; in the data active = survival enhancement above about 18%;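 also: cells exposed to compounds for 16 hours before the ATP read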
DAGLB inh conf: DAGLB (human) inhibition, confirmation screen | shares compounds with DAGLB inhibitor | HEK293T DAGLB membrane lysate, EnzChek fluorogenic substrate | inhibition, % at 5.17 µM | hit rate 73% among 190;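 active = mean inhibition over triplicate wells above a set limit taken from the primary lipase screen, cut at about 34% in these data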;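 also: 0% = DAGLB with DMSO and 100% = wells lacking DAGLB enzyme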
* marks the source's active call; other numbers are inactive results; x = not tested or not shown.

SMILES | DAGLB inhibitor | MT1-MMP act inh | SKN-1 inh | rRNA inh HTS | Cneo AK release | iPSC survival up | DAGLB inh conf
CCC(=O)N1N=C(c2cccs2)CC1c1ccc(OC)cc1 (stereo not drawn) | -1 | -5 | -12 | -1 | -2 | 0 | x
O=C1/C(=C/c2ccc(O)c(O)c2)SC(=S)N1Nc1ccccc1 | 40* | -15 | 21 | x | x | -2 | 30
COc1ccc(NC(=O)Nc2ccc3c(c2)C(=O)N([C@@H](C)CO)C[C@H](C)[C@H](CN(C)C(=O)Nc2ccc(OC)cc2)O3)cc1 | x | x | x | 1 | -2 | x | x
CCOC(=O)N1CCN(CC(=O)Nc2c(C(=O)OC)[nH]c3ccc(Cl)cc23)CC1 | 4 | 0 | 2 | x | -4 | 0 | x
O=C(O)c1[nH]c2ccccc2c1C(c1cc(Cl)cc([N+](=O)[O-])c1O)c1c(C(=O)O)[nH]c2ccccc12 | 37* | 3 | 1 | -2 | -2 | 0 | 32
COc1ccc2c3c([nH]c2c1)[C@H](CO)N(C(=O)c1cccnc1)CC31CCN(C(=O)CN(C)C)CC1 | x | x | x | 3 | x | x | x
CCCOc1ccc2oc(=O)c3c(c2c1)CCCN3C(=O)CN1CCN(c2ncccn2)CC1 | -2 | 2 | -7 | x | 4 | -1 | x
CC(C)NC(=O)N1CC[C@@H]2[C@H]1c1cc(-c3ccccc3)ccc1N(C)[C@H]2CO | x | x | x | -10 | -7 | x | x
Nc1ccc2c(c1)C(=O)c1cc(Cl)c(Cl)cc1-2 | 34* | 3 | 11 | 1 | 3 | -1 | 39*
O=C(Nc1nnc(-c2ccccn2)o1)c1cccc(Br)c1 | 0 | 5 | 2 | x | -2 | 1 | x
O=C(c1cccc(F)c1)N1C[C@H]2[C@@H](c3ccccc31)[C@@H](CO)N2C(=O)c1cccc(F)c1 | x | x | x | -1 | 0 | x | x
CC(=O)Oc1cc2c3c(c1)/C(=C1/SC(=S)NC1=O)C(=O)N3C(C)(C)C=C2C | 50* | 9 | 22 | -19 | x | 0 | 59*
N#C/C(=C\c1ccc(O)c([N+](=O)[O-])c1)c1nc2ccccc2s1 | 38* | 2 | -10 | -33 | -2 | -1 | 39*
Nc1c(S(=O)(=O)O)cc(NC(=O)c2ccccc2)c2c1C(=O)c1ccccc1C2=O | 61* | 57* | 33 | 7 | 3 | 0 | 72*
Cc1cc(C)c2nc(N3CCC(C(=O)N4CCN(c5ncccn5)CC4)CC3)sc2c1 | 1 | 6 | 1 | x | 1 | 3 | x
O=[N+]([O-])c1ccccc1N/N=C/c1c[nH]c2ccccc12 | 58* | 5 | 2 | x | 5 | -2 | 61*
CCCc1cn(CC[C@H]2CC[C@H](NC(=O)CCN3CCCCC3)[C@@H](CO)O2)nn1 | x | x | x | 4 | -2 | x | x
CC1=NN(c2ccccc2)C(=O)/C1=C\C=C1/N(C)c2ccccc2C1(C)C | 40* | 1 | 47* | 12 | x | 0 | 61*
CC1CCCC(NC(=O)COC(=O)Cc2ccc(Cl)cc2)C1C (stereo not drawn) | -2 | -1 | 14 | -11 | 0 | 0 | x
CN(C)c1ccc(N=Nc2nc3ccccc3n2C)cc1 | 36* | 20 | 62* | 16 | -9 | -1 | 59*
CCCCc1ccc(C2C3=C(CC(C)(C)CC3=O)NC3=C2C(=O)c2ccccc23)cc1 (stereo not drawn) | 46* | -26 | 5 | 1 | 0 | -2 | 33
Cn1cc(/C=C2\SC(=O)NC2=S)c2ccccc21 | 37* | -8 | 11 | -1 | x | 0 | 54*
COc1cc(/C=C2/C(=O)NN(c3ccc(Cl)c(Cl)c3)C2=O)cc([N+](=O)[O-])c1O | 38* | 5 | 10 | -16 | -2 | 0 | 50*
Cc1ccc(S(=O)(=O)N(C)C[C@@H]2Oc3ccc(NC(=O)C4CC4)cc3CC(=O)N([C@@H](C)CO)C[C@H]2C)cc1 | x | x | x | -1 | 48 | x | x
